{"source": "paper PMC8751737", "about": "(International journal of pharmaceutics, 2021)", "key": {"Calu-3 bearing nude mice [1]": {"system": "Calu-3 bearing nude mice", "test": "Toxicity study", "type": "in vivo, BALB/c nude mice", "summary_of_the_method": "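Same Calu-3 xenograft nude mice and intravenous dosing every four days, with a PBS control group. Body weight was recorded every four days during the efficacy study. At termination (38 days), heart, liver, spleen, kidney and lung tumor were formalin-fixed and paraffin-embedded. Sections of 5 μm were H&E-stained and examined microscopically by a toxicologist.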"}, "Calu-3 [2]": {"system": "Calu-3", "test": "Apoptosis study", "type": "cell-based, human", "details": "Calu-3, 3 μM, 12 h, annexin V-FITC/PI, n=3", "summary_of_the_method": "(§1)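 Cells were seeded at 2×10⁵ cells/mL in flasks and cultured 24 h. At 70% confluence they were exposed to 3 μM test compound in serum-free medium for 12 h. Cells were then trypsinized, washed in ice-cold PBS and resuspended in binding buffer at 2.5×10⁶ cells/mL. Staining with annexin V-FITC plus propidium iodide ran 15 min before flow cytometry.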"}, "Calu-3 bearing nude mice [3]": {"system": "Calu-3 bearing nude mice", "test": "In vivo antitumor activity", "design": "species or system BALB/c nude mice", "details": "intravenous, Dox-equivalent dose 6 mg kg−1 every four days, mean ± SD, n=5", "summary_of_the_method": "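Male and female BALB/c nude mice (22–35 g) received 1×10⁷ Calu-3 cells in 100 μL culture medium subcutaneously in the right back. At 30–50 mm³ tumors, mice were randomized (n = 5/group). Dosing was intravenous every four days, with PBS as control. Tumor volume was measured every four days. Mice were killed at 38 days and tumors weighed.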"}, "[4]": {"system": "non-cancerous lung fibroblast cells (HLFs)", "test": "Antiproliferative activity, CellTiter-Glo assay", "type": "cell-based, human", "details": "read-out: IC50 (72 Hours) HLFs, 72 h incubation, triplicate", "summary_of_the_method": "(§2)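 Cells were plated in 96-well plates and held 24 h at 37 °C in 5% CO2. Media with 10% FBS, 1% penicillin-streptomycin and 1% insulin were RPMI-1640 for BT474, EMEM for Calu-3 and Fibroblast Basal Medium for HLFs. Test compound or liposome was added at 0.001–100 μM for 72 h. Cells were PBS-washed before CellTiter-Glo luminescence. Triplicate runs; IC50 from dose-response plot.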"}, "MCF-7 3D tumor spheroids": {"system": "MCF-7 3D tumor spheroids", "test": "Antiproliferative activity in multicellular 3D tumor spheroid", "type": "cell-based, human", "details": "read-out: 3D tumor spheroid IC50 (72 Hours) MCF-7, hanging drop spheroids, CellTiter-Glo 3D, mean ± SD, n=3", "summary_of_the_method": "(§3)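 Hanging-drop spheroids seeded at 500 cells/μL in 40 μL of medium and formed over 24 h at 37 °C, 5% CO2, humidified. Spheroids moved to round-bottom 96-well plates in serum-free medium and treated with test compound at 0.01–100 μM for 72 h at 37 °C. Viability read by CellTiter-Glo 3D luminescence, and IC50 derived from the dose-response.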"}, "MCF-7 spheroids": {"system": "MCF-7 spheroids", "test": "In vitro tumor growth inhibition in 3D tumor spheroids", "type": "cell-based, human", "details": "3 μM, 5 days", "summary_of_the_method": "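MCF-7 cells (40 μL at 125 cells/μL) grown as hanging-drop spheroids at 37 °C, 5% CO2, humidified, until about 100–200 μm, then moved to round-bottom 96-well plates (day zero). Treated with test compound at 3 μM, with untreated controls. Imaged for five consecutive days under a 4× objective, and volume calculated as 0.5 × length × width².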"}, "[5]": {"system": "Calu-3 3D tumor spheroids", "test": "Antiproliferative activity in multicellular 3D tumor spheroid", "type": "cell-based, human", "details": "read-out: 3D tumor spheroid IC50 (72 Hours) Calu-3, hanging drop spheroids, CellTiter-Glo 3D, mean ± SD, n=3", "summary_of_the_method": "as §3"}, "BT474 [6]": {"system": "BT474", "test": "Antiproliferative activity, CellTiter-Glo assay", "type": "cell-based, human", "details": "read-out: IC50 (72 Hours) BT474, 72 h incubation, triplicate", "summary_of_the_method": "as §2"}, "Calu-3 [7]": {"system": "Calu-3", "test": "Antiproliferative activity, CellTiter-Glo assay", "type": "cell-based, human", "details": "read-out: IC50 (72 Hours) Calu-3, 72 h incubation, triplicate", "summary_of_the_method": "as §2"}, "BT474 [8]": {"system": "BT474", "test": "Apoptosis study", "type": "cell-based, human", "details": "BT474, 3 μM, 12 h, annexin V-FITC/PI, n=3", "summary_of_the_method": "as §1"}, "BT474 3D tumor spheroids": {"system": "BT474 3D tumor spheroids", "test": "Antiproliferative activity in multicellular 3D tumor spheroid", "type": "cell-based, human", "details": "read-out: 3D tumor spheroid IC50 (72 Hours) BT474, hanging drop spheroids, CellTiter-Glo 3D, mean ± SD, n=3", "summary_of_the_method": "as §3"}}}
{"smiles": "COc1cccc2c1C(=O)c1c(O)c3c(c(O)c1C2=O)C[C@@](O)(C(=O)CO)C[C@@H]3O[C@H]1C[C@H](N)[C@H](O)[C@H](C)O1", "note": "[Free Dox, Doxorubicin]", "values": [{"measurement": "body weight loss", "setting": "Calu-3 bearing nude mice [1]; Dox-equivalent 6 mg kg−1 every four days, 38 days after tumor implantation", "result": "significant weight loss"}, {"measurement": "histopathology of heart tissues", "setting": "Calu-3 bearing nude mice [1]; H&E, at 38 days, compared to control group", "result": "some amount of vascular degeneration"}, {"measurement": "histopathology of liver and kidneys", "setting": "Calu-3 bearing nude mice [1]; H&E, at 38 days, compared to control group (PBS)", "result": "no apparent inflammatory reaction, structural modification, or pathological abnormalities"}, {"measurement": "histopathology of spleen", "setting": "Calu-3 bearing nude mice [1]; H&E, at 38 days, compared with control group", "result": "loss of lymphoid blue matter and deposition of red matter"}, {"measurement": "total percentage of apoptosis", "setting": "Calu-3 [2]", "result": 16.83, "unit": "%"}, {"measurement": "mean tumor size at 38 days after implantation", "setting": "Calu-3 bearing nude mice [3]", "result": "68.26 ± 25.89", "unit": "mm^3"}, {"measurement": "mean tumor weight at 38 days after implantation", "setting": "Calu-3 bearing nude mice [3]", "result": "162.8 ± 21.98", "unit": "mg"}, {"measurement": "IC50", "setting": "[4]", "result": "170 ± 82", "unit": "nM"}, {"measurement": "IC50", "setting": "MCF-7 3D tumor spheroids", "result": "548 ± 125", "unit": "nM"}, {"measurement": "inhibition of spheroid growth", "setting": "MCF-7 spheroids", "result": "significant inhibition of spheroidal tumor growth"}, {"measurement": "IC50", "setting": "[5]", "result": "745 ± 54", "unit": "nM"}, {"measurement": "IC50", "setting": "BT474 [6]", "result": "399 ± 79", "unit": "nM"}, {"measurement": "IC50", "setting": "Calu-3 [7]", "result": "158 ± 75", "unit": "nM"}, {"measurement": "total percentage of apoptosis", "setting": "BT474 [8]", "result": 35.49, "unit": "%"}, {"measurement": "IC50", "setting": "BT474 3D tumor spheroids", "result": "845 ± 58", "unit": "nM"}]}
